Screening results as filed in PubChem.
The sample as a whole holds a higher share of hits than the screen did.
Hep lipid drop = modulators of hepatic lipid droplet formation; AML12 mouse hepatocytes, oleate lipid droplets, BODIPY imaging; inhibition, % at 6.5 µM; hit rate 0.4% among 240,000;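 active = lipid droplet intensity inhibited by at least 50%, with more than 500 cells counted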
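Test system: AML12 hepatocytes (mouse); reagent: oleate loading, 100 µM; dosing: one dose, 6.5 µM compound; incubation: overnight exposure; signal: fluorescence imaging, 20x objective, two fields per well; read-out basis: % inhibition of corrected integrated BODIPY droplet signal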
Lmaj promast = reduces viability of Leishmania major promastigotes. resazurin fluorescence viability. inhibition, % at 10 µM. hit rate 9% among 200,000; in the data active = inhibition above about 50%;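 also: promastigotes grown with compound for 44 hours at 28 °C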
DTT redox prof = compounds producing H2O2 with reducing agent – biochemical, NIH compound library profiling, artefact control for MLSCN library redox annotation, primary screen; DTT-dependent redox cycling H2O2, phenol red/HRP absorbance; 100% = 100 µM peroxide control, 0% = buffer; activation, % at 10 µM; hit rate 0.03% among 200,000;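 active = activation of at least 50% relative to the plate's high and low controls in the primary single-dose screen; inactive = activation below 50%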;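 also: compound incubated with DTT at 0.8 mM final as the reducing agent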
T cruzi repl = T. cruzi replication inhibition; T. cruzi beta-gal in NIH3T3, luminescence, 90 h; inhibition, % (test concentration not listed); hit rate 1.4% among 300,000; AID 1885;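 active = mean inhibition across valid replicates above about 55%, limit read from the data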;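 also: signal also drops with host cell toxicity which is not excluded here; 0% = plate median of DMSO wells and 100% = zero luminescence signal; higher percent means less beta-gal luminescence so fewer parasites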
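System – NIH/3T3 host cells with β-galactosidase reporter T. cruzi · Doses – single 50 nL compound addition per well in DMSO · Reagent – 5000 T. cruzi trypomastigotes/well · Medium – Low-serum DMEM with 2% FBS · Timing – ≥90 h infection period, 3 h prior cell attachment · Evaluation – parasite load inhibition, % · Technique – GalScreen luminescence, 60 min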
MPTP inh = blocks calcium-induced mitochondrial swelling; hit rate 1.4% among 360,000; inhibition, % at 10 µM; isolated mouse mitochondria, Ca2+ swelling absorbance, 30 min;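 active = inhibition of 50% or more, scaled per plate between neutral and stimulator controls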;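 also: 0% = DMSO wells given calcium and 100% = 1 mM EGTA wells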
Active calls of the source: *; / = no result given.

SMILES	Hep lipid drop	Lmaj promast	DTT redox prof	T cruzi repl	MPTP inh
CC(C)CCN1CCN(Cc2ccc3nsnc3c2)CC1CCO (centres undefined)	14.6	40.9	-1.0	41.6	3.4
c1ccc2sc(Nc3nc4cc5c(cc4s3)OCO5)nc2c1	3.1	90.0*	-0.2	29.6	3.9
COc1ccc(S(=O)(=O)Nc2cc(C)nn2-c2ccccc2)cc1	3.1	-4.6	0.1	4.7	-4.4
O=C(Nc1ccc(S(=O)(=O)N2CCCC2)cc1)C1CCN(S(=O)(=O)c2ccc(F)cc2)CC1	/	/	/	11.0	0.0
COc1ccc(/C=C/C(=O)N[C@H](C(=O)O)C(C)C)cc1	24.8	-1.1	-2.5	-12.8	-4.0
COC(=O)C1CCN(C(=O)CN2C(=O)NC3(CCC(C)CC3)C2=O)CC1 (centres undefined)	/	/	/	/	0.4
COc1ccccc1N(C)S(=O)(=O)c1ccc(C(=O)OCC(=O)N(C)c2ccccc2)cc1	15.9	96.5*	-1.2	-3.9	0.9
CC(C)Oc1ccc(Nc2ncnc3ccccc23)cc1	6.1	56.4*	0.2	-4.0	0.4
CC(O)CNCCNCc1c(OCc2ccccc2)ccc2ccccc12 (centres undefined)	/	100.7*	-4.2	21.5	2.7
Cc1nnc(SCC(=O)Nc2cc(C(C)(C)C)nn2-c2ccccc2)s1	-11.9	49.3	-0.1	12.4	0.3
CN(C)CCNc1ncnc2c1sc1nc(N3CCOCC3)c3c(c12)CC(C)(C)SC3	/	100.6*	-8.3	53.5	-6.8
Cc1nnc(N2C(=O)C(=O)/C(=C(/O)c3ccc4c(c3)OCCO4)C2c2ccc([N+](=O)[O-])cc2)s1 (centres undefined)	-8.5	/	/	-21.9	-2.7
Cc1cccc2cc(CN(CCCN(C)C)C(=S)NCCc3ccccc3)c(=O)[nH]c12	-1.6	64.7*	-0.1	62.0*	-0.7
COc1ccc(/C=C/C(=O)NC2CCCCCCC2)cc1S(=O)(=O)N1CCOCC1	-1.2	87.5*	-0.4	-22.2	0.2
Cc1cc(CN2CCOCC2)c(O)c(C2(C)CCCCC2)c1	7.9	55.9*	0.5	11.3	28.9
c1ccc(-c2nnc(-c3ccccn3)nn2)nc1	/	/	/	-7.1	0.8
C=CCc1ccc(OCC(O)CN2CCCCC2C)c(OC)c1 (centres undefined)	/	92.8*	2.5	5.1	0.8
O=C(O)c1ccc(S(=O)(=O)/N=C2\C=C(Nc3ccccc3F)C(=O)c3ccccc32)cc1	-28.0	/	/	28.3	5.6
O=C(c1ccncc1)c1ccc(N2CCN(C3CC(=O)N(Cc4ccccc4)C3=O)CC2)cc1 (centres undefined)	-6.6	97.7*	-0.1	19.9	0.5
CN(CC(O)COc1c(F)cc(Br)cc1F)C1CCCCC1 (centres undefined)	0.4	84.5*	-0.5	14.1	-0.6
O=C(/C=C/c1ccc(Br)o1)Nc1nnc(C2CC2)s1	-3.5	/	/	-2.0	/
O=S1(=O)C[C@H](N2CC[C@@H](O)C2)[C@@H](COCc2ccccc2)N1	/	/	/	/	-2.2
O=C(c1cccnc1)N1CCC(Oc2ccc(C(=O)N3CCCC(O)C3)cc2)CC1 (centres undefined)	0.0	0.1	0.5	-1.7	-1.9
COc1ccc(CNC(=O)COC(=O)c2cc(C)oc2C)cc1	/	/	/	/	1.6
Cc1ccc2nc(NC(=O)CSc3nnc(C)c(=O)n3N)sc2c1	-0.9	54.5*	0.1	1.0	-0.4
SMILES	Hep lipid drop	Lmaj promast	DTT redox prof	T cruzi repl	MPTP inh
Fc1ccc(N/N=C2/CC(c3ccccc3)Oc3ccccc32)c(F)c1 (centres undefined)	3.7	71.5*	/	30.7	2.5
COc1ccc(CC(=O)Nc2nc3ccc(F)cc3s2)cc1S(=O)(=O)N1CCOCC1	-26.6	90.2*	2.0	-7.4	-3.2
Cc1ccc(C)c2[nH]c(=O)c(CN(CCN3CCCC3)C(=O)Nc3cccc(Cl)c3)cc12	-5.5	100.5*	2.5	7.8	5.8
Cc1ccccc1CSCCNC(=O)c1ccccc1	-21.5	4.0	-0.7	5.4	1.8
CCN1C(=O)/C(=C2/Sc3ccccc3N2CC)S/C1=N\c1ncn[nH]1	6.1	35.8	0.5	18.3	0.4
COc1ccc2c(c1)C=C(CN1CCN(C3CCCC3)C(CCO)C1)CO2 (centres undefined)	4.2	87.9*	-1.6	58.1*	1.0
C=CCOc1ccc(/C=N\NC(N)=S)cc1	1.7	38.4	-1.3	64.4*	0.5
Cc1ncc(CO)c(/C=N/NC(=O)c2ccc(O)cc2)c1O	-3.0	0.4	0.2	-4.7	-1.6
O=c1ccc2c([nH]1)CCCCCCCCCC2	/	/	/	6.0	-0.8
CCOc1ccc(NC(=O)CCC(=O)NNC(=O)Nc2ccc(Cl)cc2)cc1	7.0	1.2	-1.8	-1.4	3.0
O=C(c1cc(-c2ccccc2)nc2ccccc12)N1CCN(c2ccccn2)CC1	-20.3	23.9	-0.8	15.9	-0.4
COC(=O)c1cc(=O)n(CCc2ccccc2)c(=Nc2ccc(F)cc2)s1	-4.9	90.3*	-1.1	47.9	-0.7
O=C(CN1CCN(Cc2ccccc2)CC1)Nc1cccc(S(=O)(=O)N2CCCCCC2)c1	1.1	78.5*	0.2	41.9	-0.5
CCC(C(=O)Nc1ccc([N+](=O)[O-])cn1)c1ccccc1 (centres undefined)	10.0	/	/	15.8	0.0
O=C(Nc1cccc2ccccc12)C12CC3CC(C1)CC(n1cnc([N+](=O)[O-])n1)(C3)C2	-13.4	73.4*	0.1	43.8	-1.9
CC1CCN(c2nc3ccc(C(=O)N4CCN(Cc5ccc6c(c5)OCO6)CC4)cc3s2)CC1	/	91.9*	-1.4	32.8	-0.8
O=C(N/N=C/c1ccc([N+](=O)[O-])s1)c1ccccc1	-31.4	100.2*	-0.5	47.9	-18.0
Cc1c(NS(=O)(=O)c2ccc3c(c2)Cc2ccccc2-3)c(=O)n(-c2ccccc2)n1C	-10.0	-4.0	1.5	18.2	-2.1
Cn1cc(CN2CCN(c3cnccn3)CC2)c(-c2cccc(Cl)c2)n1	2.7	27.2	-1.3	12.2	1.8
N#Cc1cccnc1N1CCN(C(=O)c2ccccc2)CC1	13.0	/	/	-4.7	-0.5
O=C(CC1C(=O)NCCN1Cc1ccoc1)NCCCn1ncc2ccccc21 (centres undefined)	1.7	0.0	-1.0	-8.2	0.0
Cc1cc2cc(C)c3nnc(SCC(=O)Nc4ccc(S(=O)(=O)N5CCCCC5)cc4)n3c2cc1C	17.1	55.9*	-0.1	8.8	-0.1
Cc1ccc(SCc2nc3ncccn3c2Br)cc1	1.7	/	/	11.9	1.2
COc1ccc(CC(=O)Oc2ccc(F)c(F)c2)cc1S(=O)(=O)N1CCOCC1	/	/	/	0.4	0.3
Cc1ccc(C)c(N2CCN(C(=S)NC3CCCCC3)CC2)c1	7.3	57.6*	-0.1	-15.4	2.2
SMILES	Hep lipid drop	Lmaj promast	DTT redox prof	T cruzi repl	MPTP inh
Cc1ccc(/C=C/C(=O)c2nc3ccccc3[nH]2)cc1	/	98.3*	-3.9	-0.8	0.7
COc1ccc2cc(/C(C)=N/NC(=S)Nc3cc(S(=O)(=O)N4CCOCC4)ccc3N3CCOCC3)ccc2c1	26.4	75.0*	-1.5	68.9*	/
Cc1cccc(NC(=S)N2CCN(c3cc(C)ccc3C)CC2)c1	-32.4	80.1*	-0.6	-20.1	4.6
COc1ccc(OC)c(-n2c(N)c(C(=O)NCC3CCCO3)c3nc4ccccc4nc32)c1 (centres undefined)	-3.6	7.4	-0.2	10.3	-0.9
Cc1[nH]n(-c2cccc3ccccc23)c(=O)c1/C=N/c1sc2c(c1C#N)CCC2	-3.9	-6.1	-0.4	11.7	0.3
Cc1cc(C)c(S(=O)(=O)c2ccc(Cl)cc2)c(Cl)n1	-20.5	10.3	-0.2	7.6	-0.9
Cc1cc(NCc2ccccn2)n2nc(C)c(-c3ccccc3)c2n1	-8.1	/	/	/	3.0
